Measured values from article PMC5634022 (Journal of Insect Science, 2014).

Tested on: CarE (carboxylesterase, EC3.1.1.1), final purified
Assay: esterase activity, Fast Blue B, Lineweaver-Burk
Type: biochemical, Dendrolimus superans
Conditions: read-out: K m (mol/liter); 35°C; kcat unit printed as s
How it was run: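 Carboxylesterase from sixth-instar larval tissue homogenate, purified at 4°C by ammonium sulfate precipitation, Sephadex G-25, DEAE-52 and hydroxyapatite chromatography. Enzyme incubated 10 min at 35°C with α- or β-naphthyl acetate at five concentrations (0.1875–3.0 × 10^-4 mol/liter). Stopped with SDS/Fast Blue B; read at 600 nm. Km and Vmax from Lineweaver–Burk plots. Kcat from SDS-PAGE molecular weight and Vmax.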

Work on CC(=O)Oc1ccc2ccccc2c1 [β-NA] yielded a Km of 0.000162 mol/L.
